Experimental findings from ChEMBL document CHEMBL3593234, “Lanostane Triterpenes from the Tibetan Medicinal Mushroom Ganoderma leucocontextum and Their Inhibitory Effects on HMG-CoA Reductase and α-Glucosidase” (J Nat Prod, 2015) are described below.

A value given as a limit tells only on which side of the number the result lay.

For assay [1], the target named is T1, 3-hydroxy-3-methylglutaryl-coenzyme A reductase (Homo sapiens, UniProt P04035).
T1 sequence (P04035 whole entry): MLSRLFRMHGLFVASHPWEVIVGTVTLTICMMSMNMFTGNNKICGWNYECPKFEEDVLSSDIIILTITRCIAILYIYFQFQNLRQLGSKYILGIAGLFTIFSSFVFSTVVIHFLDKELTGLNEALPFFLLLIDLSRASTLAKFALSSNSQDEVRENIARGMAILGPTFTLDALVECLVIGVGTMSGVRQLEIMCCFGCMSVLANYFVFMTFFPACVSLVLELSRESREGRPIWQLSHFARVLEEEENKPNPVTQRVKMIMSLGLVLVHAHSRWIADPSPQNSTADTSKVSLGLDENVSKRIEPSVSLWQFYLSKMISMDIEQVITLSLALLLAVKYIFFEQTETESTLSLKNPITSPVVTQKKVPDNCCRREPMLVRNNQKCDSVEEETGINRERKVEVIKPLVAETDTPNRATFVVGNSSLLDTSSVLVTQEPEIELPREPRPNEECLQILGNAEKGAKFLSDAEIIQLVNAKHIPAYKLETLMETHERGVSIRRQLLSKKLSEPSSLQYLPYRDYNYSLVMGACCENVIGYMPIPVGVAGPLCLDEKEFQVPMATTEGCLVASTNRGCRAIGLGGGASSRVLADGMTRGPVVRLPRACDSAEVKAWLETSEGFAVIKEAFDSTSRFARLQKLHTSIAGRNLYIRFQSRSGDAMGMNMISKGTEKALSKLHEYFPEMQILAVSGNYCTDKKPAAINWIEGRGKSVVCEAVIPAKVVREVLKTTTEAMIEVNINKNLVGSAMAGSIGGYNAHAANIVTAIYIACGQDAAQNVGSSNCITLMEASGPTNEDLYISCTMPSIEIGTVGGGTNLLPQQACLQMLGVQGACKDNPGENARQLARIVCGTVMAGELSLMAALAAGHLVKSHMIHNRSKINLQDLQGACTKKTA
Kind of assay: Inhibition of HMG-CoA reductase (unknown origin). The method in brief:
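Pig liver microsomal enzyme (about 4 U/mL final), colorimetric. Compounds at 2.5–80 μM final with HMG-CoA (200 μM final) in 0.1 mol/L potassium phosphate pH 7.0 (3.5 mmol/L EDTA, 10 mmol/L DTT, 0.1 g/L BSA). Preincubated 5 min at 37 °C, then NADPH (100 μM final) added for 15 min at 37 °C. A340 read; % inhibition against enzyme-free blanks and compound-free controls.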

The subject of a further assay is K562. Put plainly: Cytotoxicity against human K562 cells by MTT method. The class given is functional, cell-based. The note with it: Homo sapiens, K562. A general note: Formazan colour is commonly taken as a measure of viable cells.
The nature of assay [2]: Inhibition of Baker's yeast alpha-glucosidase. On the set-up: species or system Saccharomyces cerevisiae. In short, it runs like this: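 Baker's yeast α-glucosidase assay read by absorbance at 405 nm. Control wells got phosphate buffer instead of compound, and blanks got buffer instead of enzyme. Percent inhibition was calculated from blank-corrected OD of test versus control wells.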

Assay [3] can be described thus: Inhibition of alpha-glucosidase in rat intestinal mucosa pre-incubated for 40 mins using p-nitrophenyl-alpha-D-glucopyranoside substrate. The class given is tissue-based. The method in brief:
(§1)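 Rat intestinal mucosa powder (1.0 g) was suspended in 3 mL 0.9% saline and sonicated at 4 °C (12 × 30 s), then spun at 10000g, 4 °C, 30 min; the supernatant served as enzyme. Compound in DMSO was mixed with substrate (maltose, sucrose or p-nitrophenyl-α-D-glucopyranoside) in 0.1 M phosphate buffer pH 6.9 and preincubated 40 min. Glucose was read by GOD kit at 550 nm, with blank-corrected percent inhibition.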

Assay [4] addresses Sucrase-isomaltase, intestinal (Rattus norvegicus, UniProt P23739). Kind of assay: Inhibition of sucrase in rat intestinal mucosa pre-incubated for 40 mins using sucrose substrate. Format: tissue-based. The method in brief:
as §1

The target of assay [5] is T2, 3-hydroxy-3-methylglutaryl-coenzyme A reductase (Sus scrofa, UniProt Q1W675).
T2 sequence (Q1W675 whole entry): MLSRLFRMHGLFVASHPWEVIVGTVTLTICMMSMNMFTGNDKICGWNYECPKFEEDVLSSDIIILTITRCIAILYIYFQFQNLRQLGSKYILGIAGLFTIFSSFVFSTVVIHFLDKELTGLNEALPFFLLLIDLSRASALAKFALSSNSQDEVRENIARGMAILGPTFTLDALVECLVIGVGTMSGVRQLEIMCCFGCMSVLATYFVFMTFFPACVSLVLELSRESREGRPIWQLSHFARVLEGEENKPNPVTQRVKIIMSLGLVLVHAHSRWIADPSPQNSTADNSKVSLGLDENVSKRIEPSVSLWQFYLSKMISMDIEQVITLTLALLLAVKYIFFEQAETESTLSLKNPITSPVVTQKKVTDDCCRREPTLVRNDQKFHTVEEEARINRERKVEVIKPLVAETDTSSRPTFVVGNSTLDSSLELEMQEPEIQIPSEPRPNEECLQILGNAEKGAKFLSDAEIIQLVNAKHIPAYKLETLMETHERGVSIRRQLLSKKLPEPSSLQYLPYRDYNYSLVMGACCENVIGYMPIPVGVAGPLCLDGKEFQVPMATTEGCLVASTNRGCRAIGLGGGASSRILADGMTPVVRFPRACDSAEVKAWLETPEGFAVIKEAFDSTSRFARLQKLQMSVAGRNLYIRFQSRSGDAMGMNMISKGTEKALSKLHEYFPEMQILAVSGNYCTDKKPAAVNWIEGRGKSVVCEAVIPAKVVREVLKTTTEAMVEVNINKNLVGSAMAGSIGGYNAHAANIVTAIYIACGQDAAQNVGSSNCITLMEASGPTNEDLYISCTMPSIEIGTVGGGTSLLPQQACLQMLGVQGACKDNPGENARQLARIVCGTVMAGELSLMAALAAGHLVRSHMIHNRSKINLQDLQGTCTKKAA
Kind of assay: Inhibition of pig liver microsomes HMG-CoA reductase incubated for 5 mins in using HMG-CoA and NADPH by colorimetric method. In short, it runs like this: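 Pig liver microsomal HMG-CoA reductase at about 4 U/mL final, with compound at 2.5–80 μM final and 200 μM HMG-CoA. Buffer was 0.1 mol/L potassium phosphate pH 7.0 with EDTA, dithiothreitol and BSA. After 5 min at 37 °C, 100 μM NADPH was added for 15 min at 37 °C. Absorbance was read at 340 nm, with percent inhibition from blank-corrected OD.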

A further assay concerns PC-3. Kind of assay: Cytotoxicity against human PC3 cells by MTT method. Format: functional, cell-based. The following applies: Homo sapiens, PC-3.
Assay [6] in a line: Inhibition of alpha-glucosidase (unknown origin). On the set-up: species or system Homo sapiens. The method in brief:
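Baker's yeast enzyme with phosphate buffer; absorbance read at 405 nm. Compound-free controls and enzyme-free blanks used. % inhibition = [(ODcontrol − ODcontrol blank) − (ODtest − ODtest blank)]/(ODcontrol − ODcontrol blank) × 100.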

Chain of Sucrase-isomaltase, intestinal (P23739 1-1013 limits assumed): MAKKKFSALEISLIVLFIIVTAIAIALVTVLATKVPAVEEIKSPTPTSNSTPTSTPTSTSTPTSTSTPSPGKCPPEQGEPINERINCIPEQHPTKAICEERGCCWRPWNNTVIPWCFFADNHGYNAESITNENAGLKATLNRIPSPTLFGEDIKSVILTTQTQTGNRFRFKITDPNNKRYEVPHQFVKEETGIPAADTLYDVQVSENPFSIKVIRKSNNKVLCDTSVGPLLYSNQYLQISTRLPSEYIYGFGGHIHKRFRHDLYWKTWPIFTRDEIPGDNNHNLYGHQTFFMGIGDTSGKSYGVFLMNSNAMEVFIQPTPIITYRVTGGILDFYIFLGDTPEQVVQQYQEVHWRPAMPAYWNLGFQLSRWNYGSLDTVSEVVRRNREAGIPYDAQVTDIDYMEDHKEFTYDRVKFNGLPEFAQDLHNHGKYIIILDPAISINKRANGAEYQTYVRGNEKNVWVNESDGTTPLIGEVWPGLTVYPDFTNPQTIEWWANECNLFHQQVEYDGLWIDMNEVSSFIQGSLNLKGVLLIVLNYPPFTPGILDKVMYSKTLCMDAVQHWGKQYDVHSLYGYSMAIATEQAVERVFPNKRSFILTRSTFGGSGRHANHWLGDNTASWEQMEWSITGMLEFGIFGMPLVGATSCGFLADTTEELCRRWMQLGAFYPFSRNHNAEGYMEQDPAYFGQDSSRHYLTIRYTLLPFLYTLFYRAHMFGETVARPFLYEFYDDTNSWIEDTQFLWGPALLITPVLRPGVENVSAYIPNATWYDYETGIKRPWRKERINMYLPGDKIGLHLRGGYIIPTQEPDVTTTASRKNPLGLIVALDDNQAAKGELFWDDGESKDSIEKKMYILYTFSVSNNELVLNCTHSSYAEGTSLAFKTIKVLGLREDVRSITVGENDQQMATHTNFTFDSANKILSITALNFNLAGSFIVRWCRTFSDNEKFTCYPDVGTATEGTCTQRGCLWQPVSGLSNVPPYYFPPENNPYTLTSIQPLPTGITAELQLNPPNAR
Chain of Sucrase-isomaltase, intestinal (P23739 1014-1841 limits assumed): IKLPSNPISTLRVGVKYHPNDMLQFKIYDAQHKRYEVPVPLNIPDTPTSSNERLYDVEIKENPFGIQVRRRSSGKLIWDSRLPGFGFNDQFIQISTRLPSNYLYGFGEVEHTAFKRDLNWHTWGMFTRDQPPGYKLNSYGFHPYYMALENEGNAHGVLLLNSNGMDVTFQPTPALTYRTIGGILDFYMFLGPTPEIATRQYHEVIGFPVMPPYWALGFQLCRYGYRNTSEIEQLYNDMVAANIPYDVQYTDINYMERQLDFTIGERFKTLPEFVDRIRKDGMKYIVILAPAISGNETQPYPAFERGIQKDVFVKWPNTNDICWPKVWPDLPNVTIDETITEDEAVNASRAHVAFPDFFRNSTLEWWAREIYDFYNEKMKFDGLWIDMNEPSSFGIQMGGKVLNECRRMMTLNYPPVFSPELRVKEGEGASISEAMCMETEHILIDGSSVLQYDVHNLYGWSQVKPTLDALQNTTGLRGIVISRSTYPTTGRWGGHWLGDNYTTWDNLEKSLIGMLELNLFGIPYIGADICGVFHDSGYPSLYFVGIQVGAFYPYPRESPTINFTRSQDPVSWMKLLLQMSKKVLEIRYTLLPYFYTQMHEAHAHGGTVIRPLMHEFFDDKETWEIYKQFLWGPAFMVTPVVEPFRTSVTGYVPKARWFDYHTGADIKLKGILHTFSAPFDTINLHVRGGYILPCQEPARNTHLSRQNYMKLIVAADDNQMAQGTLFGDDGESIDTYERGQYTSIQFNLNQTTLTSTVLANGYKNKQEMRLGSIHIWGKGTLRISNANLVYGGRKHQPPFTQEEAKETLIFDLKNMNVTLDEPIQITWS

As a reminder, the IC50 is the point on the concentration scale where inhibition reaches its midpoint. Low readings indicate greater potency, high ones weaker potency. On to `C/C(=C\CC[C@@H](C)[C@H]1C[C@H](O)[C@@]2(C)C3=CC[C@H]4C(C)(C)C(=O)CC[C@]4(C)C3=CC[C@]12C)C(=O)O`, for which 21.7 µM corresponded to half-maximal inhibition in assay [1] (IC50).
`C/C(=C\CC[C@@H](C)[C@H]1CC[C@@]2(C)C3=C(CC[C@]12C)[C@@]1(C)CC[C@H](O)C(C)(C)[C@@H]1CC3=O)C(=O)O` gave an IC50 in assay [1] of 22.3 µM.
As to `CC(C)=CCC/C(C)=C/CC/C(=C/Cc1cc(O)ccc1O)C(=O)OC[C@@](C)(O)[C@@H](O)CC[C@@H](C)[C@H]1CC[C@@]2(C)C3=CC[C@H]4C(C)(C)C(=O)CC[C@]4(C)C3=CC[C@]12C`, the IC50 stood at 48.6 µM in the assay on K562; 13.6 µM in assay [2]; 1.5 µM in assay [3]; 8.4 µM in assay [4]; 18.9 µM in assay [5]; 58.4 µM in the assay on PC-3.
As for `CC(C)=CCC/C(C)=C/CC/C(=C/Cc1cc(O)ccc1O)C(=O)O[C@@H](CC[C@@H](C)[C@H]1CC[C@@]2(C)C3=CC[C@H]4C(C)(C)C(=O)CC[C@]4(C)C3=CC[C@]12C)[C@](C)(O)CO`, the IC50 with K562 was determined as 48.4 µM; in assay [2] it was 2.5 µM; in assay [3], 8.1 µM; in assay [4], 22.5 µM; in assay [5], 24.1 µM; in the assay on PC-3, 14.4 µM.
Take `CC(C)=CCC/C(C)=C/CC/C(=C\Cc1cc(O)ccc1O)C(=O)O[C@@H](CC[C@@H](C)[C@H]1CC[C@@]2(C)C3=CC[C@H]4C(C)(C)C(=O)CC[C@]4(C)C3=CC[C@]12C)[C@](C)(O)CO`: the IC50 in the assay on K562 was 104 µM; in assay [2] it was greater than 50 µM; in assay [3] it was greater than 50 µM; in assay [4] it was greater than 50 µM; in assay [5], greater than 100 µM; with PC-3, greater than 200 µM.
On to `CC(C)=CCC/C(C)=C/CC/C(=C/Cc1cc(O)ccc1O)C(=O)OC[C@@](C)(O)[C@@H](O)CC[C@@H](C)[C@H]1CC[C@@]2(C)C3=C(CC[C@]12C)[C@@]1(C)CCC(=O)C(C)(C)[C@@H]1CC3=O`, for which the IC50 in the assay on K562 is 10.7 µM; in assay [2], 5.9 µM; in assay [3], 9.3 µM; in assay [4], 18.5 µM; in assay [5] it was greater than 100 µM; in the assay with PC-3 it was 10.8 µM.
In assay [6], `C/C(=C\CC[C@@H](C)[C@H]1CC[C@@]2(C)C3=CC[C@H]4C(C)(C)[C@@H](O)CC[C@]4(C)C3=CC[C@]12C)CO` [GANODEROL B] came in with an IC50 of 120 µM.
